{"data": "Assay results pooled from the literature", "target": "Discoidin domain-containing receptor 2 (DDR2, Homo sapiens, UniProt Q16832)", "note": "Each line is one published result; the experiments were not run side by side."}
{"Structure (SMILES)": "C[C@@H]1CN(c2cc(-c3n[nH]c4ccc(OC5(C)CC5)cc34)ncn2)C[C@H](C)O1", "observed": "cell-free assay", "technique": "competition with immobilised ligand", "concentration": "0.1 µM", "quantity": "remaining binding", "result": "82%"}
{"Structure (SMILES)": "CCCOc1ccc(OC)c(F)c1C(=O)c1ccc(C(=O)N[C@@H]2CNC[C@H]2NC(=O)c2ccc3[nH]ncc3c2)cc1", "observed": "enzyme activity", "mode": "inhibitor", "concentration": "10 µM", "quantity": "remaining activity", "result": "103%"}
{"Structure (SMILES)": "CCC(=O)N[C@H]1CC[C@@H](C(=O)N(C)c2ccc(-c3nc4ccccc4o3)cc2)C1", "observed": "cell-free assay", "technique": "competition with immobilised ligand", "concentration": "1 µM", "quantity": "remaining binding", "result": "100%"}
{"Structure (SMILES)": "O=C1Nc2ccc(Cl)cc2C1=Cc1cc(Cl)c(O)c(Cl)c1", "observed": "cell-free assay", "concentration": "0.5 µM", "quantity": "remaining signal", "result": "85.8%"}
{"Structure (SMILES)": "C=CC(=O)Nc1cc(Nc2nccc(Nc3cc(Cl)c(F)cc3C(C)(C)O)n2)c(OC)cc1N1CC[C@@H](N(C)C)C1", "observed": "enzyme activity", "mode": "inhibitor", "concentration": "1 µM", "quantity": "inhibition", "result": "1%"}
{"Structure (SMILES)": "CCCS(=O)(=O)Nc1ccc(F)c(C(=O)c2c[nH]c3ncc(-c4ccc(Cl)cc4)cc23)c1F", "observed": "enzyme activity", "mode": "inhibitor", "concentration": "1 µM", "quantity": "inhibition", "result": "< 10%"}
{"Structure (SMILES)": "COc1cc(Nc2cnc(C#N)c(O[C@H](C)CN(C)C)n2)ncc1-c1cnn(C)c1", "observed": "enzyme activity", "mode": "inhibitor", "technique": "radiometric", "concentration": "1 µM", "quantity": "remaining activity", "result": "95%"}
{"Structure (SMILES)": "CS(=O)(=O)c1cc(C2(NC(=O)c3cncc4c3cnn4-c3ccc(F)cc3)CC2)ccn1", "observed": "cell-free assay", "technique": "competition with immobilised ligand", "concentration": "1 µM", "quantity": "remaining binding", "result": "100%"}
{"Structure (SMILES)": "COc1cc2nccc(Oc3ccc(NC(=O)c4c5n(n(-c6ccc(F)cc6)c4=O)CCCC5)cc3)c2cc1OC", "observed": "enzyme activity", "mode": "inhibitor", "concentration": "0.1 µM", "quantity": "inhibition", "result": "20%"}
{"Structure (SMILES)": "COc1cc2c(N3CCN(C(=O)Nc4ccc(OC(C)C)cc4)CC3)ncnc2cc1OCCCN1CCCCC1", "observed": "cell-free assay", "concentration": "0.5 µM", "quantity": "remaining signal", "result": "102%"}
{"Structure (SMILES)": "O=C(Nc1cnn(-c2csc(C(=O)NC3COC3)c2)c1)Nc1c(F)cccc1Cl", "observed": "enzyme activity", "mode": "inhibitor", "concentration": "5 µM", "quantity": "remaining activity", "result": "96.6%"}
{"Structure (SMILES)": "Cc1c[nH]c2nccc(Oc3c(F)cc(Nc4cc(Cl)nc(N)n4)cc3F)c12", "observed": "cell-free assay", "technique": "competition with immobilised ligand", "concentration": "0.1 µM", "quantity": "remaining binding", "result": "57%"}
{"Structure (SMILES)": "O=C1NC(=O)c2cc(Nc3ccc(F)cc3)c(Nc3ccc(F)cc3)cc21", "observed": "cell-free assay", "concentration": "0.5 µM", "quantity": "remaining signal", "result": "99.6%"}
{"Structure (SMILES)": "CCN(CC)CCNC(=O)c1c(C)[nH]c(/C=C2\\C(=O)Nc3ccc(F)cc32)c1C", "observed": "enzyme activity", "mode": "inhibitor", "concentration": "0.1 µM", "quantity": "remaining activity", "result": "101%"}
{"Structure (SMILES)": "CCN(CC)CCNC(=O)c1c(C)[nH]c(/C=C2\\C(=O)Nc3ccc(F)cc32)c1C", "observed": "enzyme activity", "mode": "inhibitor", "concentration": "10 µM", "quantity": "inhibition", "result": "31%"}
{"Structure (SMILES)": "COc1cc(Cl)c(C(=O)N[C@@H](CN[C@H]2CC[C@@H](N)CC2)Cc2ccc(C#N)cc2)cc1-c1ccc(CN[C@H](C)c2ccc(C)cc2)o1", "observed": "enzyme activity", "mode": "inhibitor", "concentration": "1 µM", "quantity": "remaining activity", "result": "104%"}
{"Structure (SMILES)": "Cc1ccc(NC(=O)c2ccc(C)c(C(F)(F)F)c2)cc1C#Cc1nn(C2CCC(O)CC2)c2ncnc(N)c12 (stereo not drawn)", "observed": "cell-free assay", "concentration": "10 µM", "quantity": "remaining signal", "result": "16%"}
{"Structure (SMILES)": "CNC(=O)c1cc(Oc2ccc(NC(=O)Nc3ccc(Cl)c(C(F)(F)F)c3)cc2)ccn1", "observed": "enzyme activity", "mode": "inhibitor", "concentration": "0.3 µM", "quantity": "inhibition", "result": "108%"}
{"Structure (SMILES)": "Cc1cc(NC(=O)c2cccc(S(F)(F)(F)(F)F)c2)cc(-n2ccn3nc(-c4cccnc4)cc23)c1", "observed": "cell-free assay", "technique": "competition with immobilised ligand", "concentration": "1 µM", "quantity": "remaining binding", "result": "18.2%"}
{"Structure (SMILES)": "CC(C)(C)c1nc(-c2cccc(NS(=O)(=O)c3c(F)cccc3F)c2F)c(-c2ccnc(N)n2)s1", "observed": "enzyme activity", "mode": "inhibitor", "technique": "radiometric", "concentration": "1 µM", "quantity": "remaining activity", "result": "14%"}
{"Structure (SMILES)": "FC(F)(F)c1ccc2c(c1)nc(-c1cccnc1)n2C1CC1", "observed": "cell-free assay", "technique": "competition with immobilised ligand", "concentration": "1 µM", "quantity": "remaining binding", "result": "100%"}
{"Structure (SMILES)": "Cc1[nH]c(/C=C2\\C(=O)Nc3ccc(F)cc32)c(C)c1C(=O)N[C@H]1CCN(C(=O)N(C)C)C1", "observed": "enzyme activity", "mode": "inhibitor", "concentration": "0.1 µM", "quantity": "remaining activity", "result": "113%"}
{"Structure (SMILES)": "O=C(Nc1ccc(Oc2ccc(F)cc2)cc1)N1CCc2ncccc2[C@H]1c1ccc(F)cc1", "observed": "cell-free assay", "technique": "competition with immobilised ligand", "concentration": "1 µM", "quantity": "remaining binding", "result": "100%"}
{"Structure (SMILES)": "Cc1ccc(C(=O)NCc2ccsc2)cc1C#Cc1cn(C(C)C)c2ncnc(N)c12", "observed": "enzyme activity", "mode": "inhibitor", "concentration": "1 µM", "quantity": "activity vs control", "result": "4%"}
